Bioassay records (PubChem BioAssay)
PLK1 kinase inh = PLK1 (human) kinase inhibition. P53350. recombinant PLK1 kinase, TR-FRET peptide phosphorylation. inhibition, % at 10 µM. 0.53% of 97,000 active;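 active means inhibition of 50% or more in the single-concentration screen; inactive means inhibition below 50%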;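 further: 0% = DMSO max control and 100% = H-89 dihydrochloride min control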
FAK inh = blocks human focal adhesion kinase activity; Q05397; biochemical FAK kinase activity assay; inhibition, %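 (tested at 7 µM)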; 0.84% of 97,000 active; AID 727; in the data active means inhibition above about 19%;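 further: 0% = DMSO and 100% = reference compound high control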
Cav32 inh = blocks human Cav3.2 T-type calcium channel; B-score at 10 µM; 4% of 100,000 active; Cav3.2-expressing cells, Fluo-4 calcium fluorescence FDSS; stronger effect = lower value; AID 449739; O95180;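 active means single-dose well whose peak fluorescence ratio is a statistical outlier from its plate by either plate-standardised score or position-corrected B-score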
Plk1 PBD FP = inhibitors of human Plk1 polo box domain binding; Plk1 PBD phosphopeptide binding, fluorescence polarization; inhibition, %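 (tested at about 20 µM)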; 0.13% of 97,000 active; in the data active means inhibition above about 34%, passing the limit was not always enough
EphB4 antag = blocks human EphB4 binding to ephrin-B2. P54760. EphB4 LBD / TNYL-RAW-Alexa532 peptide, fluorescence polarization. inhibition, % at 7 µM. 0.15% of 97,000 active. AID 720;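 active means inhibition above the screen-wide mean inhibition plus 3 SD, cut at about 15% in these data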;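 further: 0% = DMSO wells and 100% = excess unlabeled TNYL-RAW peptide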
Target sequence (P54760 whole entry, looked up, the tested form may be a part): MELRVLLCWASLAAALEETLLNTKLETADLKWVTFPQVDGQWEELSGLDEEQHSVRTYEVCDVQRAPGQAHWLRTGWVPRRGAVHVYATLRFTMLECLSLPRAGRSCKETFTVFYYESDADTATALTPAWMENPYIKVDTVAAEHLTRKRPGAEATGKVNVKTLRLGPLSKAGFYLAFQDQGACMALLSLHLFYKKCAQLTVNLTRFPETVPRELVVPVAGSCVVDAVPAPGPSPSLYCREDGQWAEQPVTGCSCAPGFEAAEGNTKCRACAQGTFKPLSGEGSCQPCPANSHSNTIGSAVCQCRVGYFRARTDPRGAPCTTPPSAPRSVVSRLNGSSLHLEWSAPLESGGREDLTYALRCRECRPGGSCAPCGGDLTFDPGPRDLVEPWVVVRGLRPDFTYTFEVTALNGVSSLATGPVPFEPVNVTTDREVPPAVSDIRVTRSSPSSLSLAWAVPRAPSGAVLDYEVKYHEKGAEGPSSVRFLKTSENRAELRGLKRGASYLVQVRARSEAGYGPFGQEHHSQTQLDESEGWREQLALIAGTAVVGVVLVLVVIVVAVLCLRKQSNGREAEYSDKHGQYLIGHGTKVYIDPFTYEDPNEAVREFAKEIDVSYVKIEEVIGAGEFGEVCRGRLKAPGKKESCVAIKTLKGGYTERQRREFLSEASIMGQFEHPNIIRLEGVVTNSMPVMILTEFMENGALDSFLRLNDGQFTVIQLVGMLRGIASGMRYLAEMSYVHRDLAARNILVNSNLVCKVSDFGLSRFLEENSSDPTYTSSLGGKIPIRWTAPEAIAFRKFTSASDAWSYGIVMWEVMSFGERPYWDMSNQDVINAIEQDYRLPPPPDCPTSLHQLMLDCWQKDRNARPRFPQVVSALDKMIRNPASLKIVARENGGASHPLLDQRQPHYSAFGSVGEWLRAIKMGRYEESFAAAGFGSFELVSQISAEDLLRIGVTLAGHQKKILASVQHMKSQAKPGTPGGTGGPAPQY
HIV Rev-RRE inh = HIV Rev-RRE protein-RNA interaction inhibition | 0.79% of 97,000 active | Rev peptide-RRE RNA binding, FRET | inhibition, % at 8 µM | P05866;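 active means inhibition above the screen-wide mean plus 3 SD, cut at about 35% in these data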;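 further: 0% = median DMSO wells and 100% = median Neomycin B control wells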
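Assay system: labelled RRE RNA duplex and labelled Rev peptide / Medium: HEPES pH 7.5 salt buffer with EDTA / Reagent: labelled Rev peptide / Schedule: 5 + 15 min at 25 °C / Signal: FRET, excitation 480 nm, emission 540 nm donor and 671 nm acceptor / Benchmarks: DMSO and neomycin B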
Active calls of the source: *; . = no result given; [ ] = dose if it differs, or a comment. Most compounds without a hit are left out; they make up all but 5.3% or so of the library.

SMILES	PLK1 kinase inh	FAK inh	Cav32 inh	Plk1 PBD FP	EphB4 antag	HIV Rev-RRE inh
O=C(CCSc1nc(-c2ccco2)cc(C(F)(F)F)n1)N1CCN(c2ccccn2)CC1	-6	-1	-5.5*	2	-3	3
O=C(NCC1COc2ccccc2O1)C1C2C=CC3(CN(Cc4ccccc4Cl)C(=O)C13)O2 (centres undefined)	.	.	-8.7*	.	.	.
COc1ccc(NC(=O)CSc2nnc(-c3cccs3)n2C)cc1OC	.	.	0.084	.	.	.
Cc1cc(CNC(=O)C2(C(F)(F)F)C/C(=C\Cc3ccccc3)CCCO2)nn1C (centres undefined)	.	.	0.47	.	.	.
COc1ccc(C)cc1NC(=O)C(=O)NNC(=O)c1ccco1	-13	-1	-0.73	29	1	0
Cc1ccc(OCCSCc2nc3ccccc3[nH]2)cc1	-1	0	-5.5*	-22	-1	8
c1ccc2cc(OCc3nc4ccccc4[nH]3)ccc2c1	-7	4	-5.9*	-28	4	5
CCOc1ccccc1NC(=O)CSc1nnc(-c2ccccc2Cl)n1Cc1ccco1	-5	5	-7.7*	8	8	8
COc1cc(NC(=O)CCc2nc(-c3cccs3)no2)cc(OC)c1OC	-6	-6	0.6	-12	-5	-2
O=S(=O)(Nc1ccc2c(c1)OCCO2)c1ccc2oc3ccccc3c2c1	-15	-2	-5.9*	-9	-8	15
COc1ccccc1C1(CC(=O)N2CCCCC2)CCOC(C(C)C)C1 (centres undefined)	-11	-2	.	-2	4	6
COc1ccccc1CN=Cc1[nH]c2ccc(Br)c(Cl)c2c1O	-21	2	-3.8	-134	-2	87*[fluorescence artefact?]
CC1CC(C)CN(C(=O)c2ccc3c(c2)N(Cc2ccccc2)CCS3)C1 (centres undefined)	-18	3	-7.7*	11	2	0
COc1ccc2nc3sc(C(=O)NCc4cccs4)c(N)c3cc2c1	14	7	-0.87	3	-3	40*
Cc1ccc(CNC(=O)Cc2cccs2)cc1	-12	-1	0.59	26	0	9
O=C(CN1C(=O)c2ccccc2S1(=O)=O)c1ccccc1	-8	3	0.079	-13	-3	11
COc1ccc(NC(=O)CSc2nnc(Cc3cccn3C)n2-c2ccc(C)cc2)cc1OC	2	2	-2.2	-7	7	4
COc1ccccc1Oc1nc(-c2ccccc2)cc(C)c1S(C)(=O)=O	-18	2	-2.1	0	6	4
O=C(O)C1C2C=CC(C2)C1C(=O)NC(c1ccccc1)c1ccccc1 (centres undefined)	-10	2	0.053	10	-11	21
Cc1c(C(=O)NN2CCCCC2)nn(-c2ccc(Cl)cc2Cl)c1-c1ccc(I)cc1	.	.	-4.9*	.	.	.
Cc1cc(=O)oc(C)c1C(=O)n1nc(C)c2c1C[C@@H]1[C@H]2C1(C)C	.	.	0.7	.	.	.
O=C(c1cccc(F)c1)N1CCN(c2cccc(Cl)c2)CC1	-10	1	-2.2	-9	1	141*[fluorescence artefact?]
CC(C)C(=O)Nc1cccc(C(=O)NCc2ccc3c(c2)OCO3)c1	-8	0	-0.065	1	-1	3
CCc1ccc(-c2nc(CN3CCC(C(=O)N4CCN(c5ccccc5)CC4)CC3)c(C)o2)cc1	-1	2	-4	-6	-8	-5
O=C(N/N=C/c1ccc(Sc2ccccn2)o1)c1cc2ccccc2cc1O	-2	3	-5*	22	6	-5
SMILES	PLK1 kinase inh	FAK inh	Cav32 inh	Plk1 PBD FP	EphB4 antag	HIV Rev-RRE inh
COc1ccc(C2CNC(=O)C2)cc1OC1CCCC1 (centres undefined)	.	.	0.42	.	.	.
Cc1cc(C)c(S(=O)(=O)c2ccccc2)c(OC(=O)c2c(Cl)cc(Cl)cc2Cl)n1	-7	-1	-6.5*	-9	-3	14
C=CCO/N=C(/C)c1c(O)c(CC)c(-c2ccccc2)n(-c2ccccc2)c1=O	-10	2	-7.3*	10	1	6
CC(NC(=O)CCCCCN1C(=O)c2ccccc2C1=O)c1ccc2c(c1)CCCC2 (centres undefined)	-8	-5	-3.7*	-32	4	4
Cc1ccccc1N=C(NOCc1ccc(Cl)cc1Cl)c1nonc1N	-5	2	-2.4	5	-9	23
O=C(c1ccc2c(=O)n(Cc3ccco3)c(=S)[nH]c2c1)N1CCN(Cc2ccccc2)CC1	-5	1	-6.6*	-12	-3	-2
Cc1ccc(S(=O)(=O)N(CC(=O)NCCSCc2ccco2)c2cc(C)ccc2C)cc1	-2	-7	-6.7*	-14	-3	-2
C=CCc1ccc(OCCOCCOc2ccc(C)cc2[N+](=O)[O-])c(OC)c1	-8	-5	-5.5*	-41	-1	2
COc1cccc(OCC(O)CN2CCC(C)CC2)c1 (centres undefined)	-5	-1	.	14	-2	7
COc1ccccc1N1CCN(CC(=O)c2c(C)[nH]c3cc(C)ccc23)CC1	-4	2	-4.2*	2	8	14
COc1cc([C@@H]2[C@H]3CNCC=C3C(C#N)=C(N)C2(C#N)C#N)ccc1OC(C)C	-3	8	0.095	-13	-5	50*
COc1ccccc1C(=O)OCc1c(F)cccc1Cl	-12	0	-1.9*	-2	0	5
COc1ccc(NC(=O)C2CCCN2S(=O)(=O)c2ccc3c(c2)CCC(=O)N3)cc1Cl (centres undefined)	.	.	0.57	.	.	.
Cc1[nH]c2ccccc2c1Cc1nnc(SCc2ccccc2)o1	-9	-1	-8.6*	-20	-3	8
CC(C)(C)n1nnnc1C(c1cccs1)N(Cc1ccc(Cl)cc1)CC1CCCO1 (centres undefined)	-5	-2	-4.6*	-3	1	9
Cc1nc(NS(=O)(=O)c2ccc(Br)cc2)c2c3c(sc2n1)CCC3	-8	-5	-4.6*	-25	-1	-1
CCOC(=O)c1oc2ccccc2c1CSc1nnc(-c2ccco2)o1	.	.	-3.9	.	.	.
Cc1ccc(Nc2nc(OC(C(F)(F)F)C(F)(F)F)nc(N3CCOCC3)n2)cc1	0	-8	-0.25	7	4	10
O=C([C@H](Cc1ccccc1)NS(=O)(=O)c1ccc(Cl)cc1)N1CC[C@@]2(O)CCCC[C@H]2C1	-3	1	-3.3*	-10	-7	2
CCOC(=O)/C(N=Nc1c(Br)cc(Br)cc1Br)=C(\C)O	8	14	-0.63	12	-1	9
O=C(CSc1nnc(Cc2ccccc2)o1)N1CCCc2ccccc21	.	.	-3.9*	.	.	.
FC(F)(F)c1ccc(C2[C@H]3CN(Cc4cccnc4)[C@H](c4ccccc4)C34CC2(c2ccccc2)C4)cc1 (some centres undefined)	.	.	-0.084	.	.	.
CCCCCCNC(=O)C(C#N)c1nc2ccccc2nc1N1CCOCC1 (centres undefined)	-9	-1	-3.3	11	-8	4
